rCAG binder: r(CAG) repeat RNA binding; inhibition, % at 3 µM; 370,000 compounds, 1.3% hits; TO-PRO-1 dye displacement fluorescence;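 active means inhibition above the plate cutoff, the mean of all test compounds on that plate plus 3 SD, cut at about 35% in these data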;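 further: higher means more dye released from RNA so lower well fluorescence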
CSN inh: CSN deneddylation inhibition | AID 651999 | Purified CSN, SCF-Nedd8-OG deneddylation, fluorescence polarization | inhibition, % at 12.5 µM | 360,000 compounds, 0.38% hits | Q92905;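 active means pattern-corrected inhibition above about 35%, with an unprinted fluorescence ratio check between 0.5 and 1.5, limit read from the data, passing the limit was not always enough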
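Assay system: purified human Csn5 enzyme expressed in HEK293T cells; Input: 0.24 nM Csn5 enzyme, final concentration; Reagent: 10 nM SCFSkp2-Nedd8OG; Compound dosing: 12.5 µM single point; Times: reaction 90 min, room temperature; Technique: fluorescence polarization readout.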
ATG4B inhibitor: ATG4B (human) cysteine protease inhibition. ATG4B cleavage of LC3-PLA2, NBD-HPC fluorescence, 1 h. inhibition, % at 8.33 µM. Q9Y4P1. 340,000 compounds, 0.51% hits; in the data active means inhibition above about 40%
UHRF1 binding: blocks human UHRF1 binding to methylated DNA | 370,000 compounds, 0.75% hits | Q96T88 | UHRF1 binding to methylated oligo, TR-FRET | inhibition, % at 4.4 µM; in the data active means inhibition above about 21%;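 further: UHRF1 SRA domain binding a hemimethylated CpG hairpin DNA probe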
Target sequence (Q96T88 whole entry, looked up, the tested form may be a part): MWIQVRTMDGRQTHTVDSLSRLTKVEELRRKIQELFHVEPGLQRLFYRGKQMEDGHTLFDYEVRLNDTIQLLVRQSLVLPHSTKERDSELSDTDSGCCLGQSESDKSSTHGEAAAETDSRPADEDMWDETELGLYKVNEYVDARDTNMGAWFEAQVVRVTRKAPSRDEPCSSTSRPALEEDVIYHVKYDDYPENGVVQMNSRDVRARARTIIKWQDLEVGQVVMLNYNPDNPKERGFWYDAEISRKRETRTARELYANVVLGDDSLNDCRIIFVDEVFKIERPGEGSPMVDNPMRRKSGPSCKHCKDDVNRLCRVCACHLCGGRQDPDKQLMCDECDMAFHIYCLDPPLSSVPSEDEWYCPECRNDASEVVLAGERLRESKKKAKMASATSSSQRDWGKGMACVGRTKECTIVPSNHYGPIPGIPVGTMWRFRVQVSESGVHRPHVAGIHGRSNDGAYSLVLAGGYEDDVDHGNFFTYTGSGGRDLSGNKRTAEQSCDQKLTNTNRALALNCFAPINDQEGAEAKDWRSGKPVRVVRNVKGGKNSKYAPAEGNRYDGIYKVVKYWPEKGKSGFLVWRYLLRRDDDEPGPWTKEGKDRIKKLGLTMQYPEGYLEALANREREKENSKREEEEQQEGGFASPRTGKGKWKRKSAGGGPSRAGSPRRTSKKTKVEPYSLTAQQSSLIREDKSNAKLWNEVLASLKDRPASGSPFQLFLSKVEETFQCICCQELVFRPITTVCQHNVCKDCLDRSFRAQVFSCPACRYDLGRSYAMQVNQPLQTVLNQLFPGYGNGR
LEDGF integ inh: blocks HIV-1 LEDGF/p75-dependent DNA integration; TR-FRET IN-LEDGF/p75 DNA integration, Eu/Cy5; inhibition, % at 3.7 µM; 370,000 compounds, 0.64% hits;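 active means inhibition above the screen-wide mean plus 3 SD, cut at about 13% in these data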;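 further: signal is the Cy5 over europium emission ratio at 671 and 618 nm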
MBD2 inh: inhibitors of human MBD2 binding to methylated oligonucleotide; Q9UBB5; TR-FRET; inhibition, % at 4.4 µM; 370,000 compounds, 0.31% hits; AID 686964; in the data active means inhibition above about 13%
rCAG binder conf: r(CAG) RNA repeat binding, confirmation; 4,300 compounds, 70% hits; inhibition, % at 3 µM; shares compounds with rCAG binder; TO-PRO-1 dye displacement fluorescence;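 active means inhibition above a per-plate cutoff, the mean inhibition of sample wells plus 3 SD, cut at about 35% in these data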;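 further: loss of TO-PRO-1 fluorescence as compound displaces dye from 1x1 AA loop RNA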
DNA CAG counter: disrupts DNA CAG TO-PRO-1 complex, flagging rCAG hits | shares compounds with rCAG binder | d(CAG) DNA oligo TO-PRO-1 dye displacement, fluorescence | inhibition, % at 3 µM | 4,300 compounds, 94% hits | AID 652068;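 active means inhibition above its plate's cutoff, the mean test-well inhibition plus 3 SD, cut at about 4.8% in these data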;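 further: hits displace the dye from DNA and so lower well fluorescence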
Large screens that a line does not name were inactive (follow-up assays come after a bar, where shown). Sampled rows, rich in hits. Any-hit rate of the full collection: about 3.1%.

Cc1ccc(NC(=O)c2cc3c(s2)CCCC3)cc1S(=O)(=O)Nc1ccccc1Cl	rCAG binder 47.4 | rCAG binder conf 38.3 | DNA CAG counter 12.7
Cc1cc(C)c(S(=O)(=O)Nc2nnc(C)s2)c(C)c1	none
c1ccc(Cn2c(SCC3CCC3)nnc2-c2cccnc2)cc1	none (no result: CSN inh, ATG4B inhibitor)
COc1cccc(/C=C2\SC(=S)N(C(C(=O)O)c3ccccc3)C2=O)c1OC (stereo unspecified)	rCAG binder 63 | rCAG binder conf 63 | DNA CAG counter 25
COc1ccc(OCC(=O)Nc2cc(NC(=O)COc3ccc(OC)cc3)cc(C(=O)O)c2)cc1	rCAG binder 37.6 | rCAG binder conf 51.7 | DNA CAG counter 16.7
CCOC(=O)c1c(NC(=O)CSc2ccccc2C(=O)O)sc(C)c1C	rCAG binder 40 | rCAG binder conf 41 | DNA CAG counter 13
O=C(CCNC(=O)C1CCN(S(=O)(=O)c2ccccc2)CC1)NCc1cccc(C(F)(F)F)c1	none
Cc1ccc(-n2c(SCC(=O)Nc3ccc(S(=O)(=O)Nc4cc(C)nc(C)n4)cc3)nnc2-c2ccc(C(C)(C)C)cc2)cc1	rCAG binder 44 (no result: CSN inh, ATG4B inhibitor) | rCAG binder conf 42 | DNA CAG counter 16
O=C(NC1CCCCN(Cc2ccc(OC(F)(F)F)cc2)C1=O)c1ccc2ccccc2c1 (stereo unspecified)	none (no result: CSN inh, ATG4B inhibitor)
O=C(CSc1nnc(-c2cnccn2)n1-c1ccccc1)c1ccccc1Br	none (no result: CSN inh, ATG4B inhibitor)
CC(/C=N/n1c(-c2ccc(Cl)cc2)n[nH]c1=S)=C\c1ccco1	rCAG binder 39.0 | rCAG binder conf 38.6 | DNA CAG counter 11.9
COCc1cc(C)n(CC(=O)N/N=C/c2ccc(-c3ccc(Cl)c(C(=O)O)c3)o2)c(=O)c1C#N	rCAG binder 38 | rCAG binder conf 41 | DNA CAG counter 14
O=C1Nc2c(Cl)cc(Cl)cc2C12Nc1ccccc1S2 (stereo unspecified)	rCAG binder 41.3 (no result: CSN inh, ATG4B inhibitor) | rCAG binder conf inactive | DNA CAG counter 8.0
COc1cccc(CCNS(=O)(=O)c2c(C)n[nH]c2C)c1	none (no result: CSN inh, ATG4B inhibitor)
CCc1ccc(/C=C/C(=O)C2C(=O)c3ccccc3C2=O)cc1	rCAG binder 64 | rCAG binder conf 79 | DNA CAG counter 39
COc1ccc(/C=c2\sc3nc(=O)c(C)nn3c2=O)c(OC)c1	none
O=C(NC(Cc1c[nH]c2ccccc12)C(=O)O)c1ccccc1 (stereo unspecified)	none
COc1ccc(NC(=S)N(Cc2ccc(Cl)cc2)Cc2ccc(C(=O)O)cc2)cc1Cl	rCAG binder 59 | rCAG binder conf 60 | DNA CAG counter 21
COC(=O)[C@]12C[C@H](CC(=O)N3CCSCC3)C(=O)N(Cc3ccc(Cl)cc3Cl)C1=C[C@H](C(C)C)O[C@@H]2C1CC1	none (no result: CSN inh, ATG4B inhibitor)
O=C(OCC#CCSc1nnc(-c2ccc(F)cc2)o1)c1ccc(F)cc1	none (no result: rCAG binder, CSN inh, ATG4B inhibitor)
OC(c1ccccc1)(c1ccccc1)C1CCN(CCCNc2ccccc2Br)CC1	none (no result: CSN inh, ATG4B inhibitor)
Cc1ccc(C2=NOC(=O)/C2=C\c2ccc(C)o2)cc1	rCAG binder 37.2 | rCAG binder conf inactive | DNA CAG counter 6.8
O=C(Nc1cc(S(=O)(=O)N2CCCCC2)ccc1O)c1ccccc1NS(=O)(=O)c1ccc(F)cc1	rCAG binder 85.1 | rCAG binder conf 87.0 | DNA CAG counter 57.5
CC(=O)c1ccc(OCc2nnn(CC(=O)NS(=O)(=O)Cc3ccccc3)c2-c2ccccc2)cc1	rCAG binder 56 (no result: ATG4B inhibitor) | rCAG binder conf 78 | DNA CAG counter 41
COc1nc(OC)nc(N2CCC(C(=O)N(C)Cc3ccco3)CC2)n1	none (no result: CSN inh, ATG4B inhibitor)
Cc1c(NS(=O)(=O)c2cc3c(cc2Br)CCN3C(=O)C2CC2)c(=O)n(-c2ccccc2)n1C	none (no result: CSN inh, ATG4B inhibitor)
CNC(=O)C[C@@H]1CC[C@@H]2[C@H](COc3ccc(NC(=O)c4cccc(F)c4)cc3C(=O)N2C)O1	none (no result: CSN inh, ATG4B inhibitor)
CCOC(=O)N1CCC2(CC1)C(C#N)=C(N)Oc1n[nH]c(C)c12	none
O=C(NC1CCCCN(Cc2cccc(C(F)(F)F)c2)C1=O)c1cccc(F)c1 (stereo unspecified)	none (no result: CSN inh, ATG4B inhibitor)
Cc1cc(C)cc(NC(=S)N(Cc2ccc(Cl)cc2)Cc2ccc(C(=O)O)cc2)c1	rCAG binder 49 | rCAG binder conf 65 | DNA CAG counter 29
CCOC(=O)[C@@]12CCC3=C1N(CCC3)C(=O)[C@H](CC(=O)N1CCN(C(=O)C3CC3)CC1)C2	none (no result: CSN inh, ATG4B inhibitor)
O=C(O)c1ccccc1NS(=O)(=O)c1ccc(NN=Cc2ccc(F)cc2)c([N+](=O)[O-])c1	none (no result: rCAG binder, UHRF1 binding, LEDGF integ inh, MBD2 inh)
O=C1C(c2cc(=O)c3ccccc3[nH]2)=C(O)c2ccccc21	rCAG binder 62.5 | rCAG binder conf 35.7 | DNA CAG counter 8.5
CN(C)[C@@H]1CCN(c2cccc3c2S(=O)(=O)N2CC[C@H](C2)O3)C1	none (no result: CSN inh, ATG4B inhibitor)
COc1ccccc1OCC(=O)Nc1cc(NC(=O)COc2ccccc2OC)cc(C(=O)O)c1	rCAG binder 45.6 | rCAG binder conf inactive | DNA CAG counter inactive
COc1ccc(C(=O)OCCOc2cccc(Cl)c2)cc1S(=O)(=O)N1CCOCC1	none
COc1cc(C(=O)Nc2scc(-c3ccc(Br)cc3)c2C(=O)O)cc(OC)c1OC	rCAG binder 39.4 | rCAG binder conf 85.5 | DNA CAG counter 53.3
CS(=O)(=O)c1ccc2nc(NC(=O)c3cccc(NS(=O)(=O)c4ccc(F)c(F)c4)c3)sc2c1	rCAG binder 59.3 | rCAG binder conf 60.5 | DNA CAG counter 24.6
O=C(Nc1nc2ccc(SC(F)F)cc2s1)c1ccc(NS(=O)(=O)c2ccc(F)c(F)c2)cc1	rCAG binder 62.4 | rCAG binder conf 83.5 | DNA CAG counter 65.9
CC1(C(=O)NS(=O)(=O)c2cccc(F)c2)CCN1C(=O)Cc1ccc(-c2ccccc2)cc1 (stereo unspecified)	rCAG binder 51 (no result: ATG4B inhibitor) | rCAG binder conf 50 | DNA CAG counter 15
Cc1cc(C)cc(NC(=S)N(Cc2ccc(Br)cc2)Cc2ccc(C(=O)O)cc2)c1	rCAG binder 65 | rCAG binder conf 68 | DNA CAG counter 27
O=c1[nH]c2cc(S(=O)(=O)CCO)ccc2o1	rCAG binder 35.9 | rCAG binder conf inactive | DNA CAG counter inactive

Screens: PubChem, several laboratories
